Laboratory results taken from ChEMBL document CHEMBL4049431 (J Med Chem, 2017).
pEC50: −log10 of the molar value. Activity calls are given as the source filed them.

What was measured:
Mus musculus [1] = experiment: Analgesic activity in sc dosed B6-SJL mouse assessed as increase in tail withdrawal latency measured 30 mins post each dose by warm water tail withdrawal assay; format: functional; settings: 0.5 h
Outline: (§1)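 Vehicle was DMSO:Tween-80:saline 2:1:7. Tail-withdrawal latency in 50 °C water (10 s cutoff) was recorded 30 min after each dose.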

Mus musculus [2] = experiment: Analgesic activity in formalin-induced B6-SJL mouse pain model assessed as inhibition of inflammatory response at 2 mg/kg, ip preincubated for 10 mins followed by formalin injection measured at 20 to 50 mins; format: functional, organism-based
Outline: (§2)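 Mice habituated to the test box received agonist ip in DMSO:Tween-80:saline (2:1:7). Ten min later, 20 μL of 2% formalin was injected intradermally into the right hind footpad. Video ran for 60 min, scored every 5 s (weight-bearing scale 0–3) by a blinded analyst and averaged per 5 min.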

Mus musculus [3] = experiment: Antiinflammatory activity in B6-SJL mouse assessed as reduction in formalin-induced paw edema at 2 mg/kg, ip preincubated for 10 mins followed by formalin injection measured at 60 mins; format: functional, organism-based
Outline: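 Right hind paw height, width and depth were measured by calipers before ip drug or vehicle (DMSO:Tween-80:saline 2:1:7). Intradermal 2% formalin (20 μL) followed 10 min later, and measurements were repeated at 60 min. One-way ANOVA with Bonferroni tests; n = 7 per group.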

Mus musculus [4] = experiment: Analgesic activity in formalin-induced B6-SJL mouse pain model assessed as inhibition of nociceptive response AUC at 2 mg/kg, ip preincubated for 10 mins followed by formalin injection measured up to 15 mins; format: functional, organism-based; outline: as §2
[5] = Metabolic stability in IGS Sprague-Dawley rat liver microsomes assessed as CYP450-mediated oxidative metabolism at 10 uM measured at 2.5 hrs in presence of NADPH by LC-MS analysis; format: ADME
Outline: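 Rat liver microsomes (0.25 mg/mL) in 50 mM potassium phosphate with 2 mM MgCl2, pH 7.4, were prewarmed to 37 °C. Compound (10 μM final) and NADPH (1 mM final) were added. Samples were quenched in MeCN with 1% formic acid containing tolbutamide, centrifuged and analysed by LCMS.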

Mus musculus [6] = experiment: Analgesic activity in formalin-induced B6-SJL mouse pain model assessed as inhibition of inflammatory response AUC at 2 mg/kg, ip preincubated for 10 mins followed by formalin injection measured at 15 to 60 mins; format: functional, organism-based; outline: as §2
[7] = molecular target: Delta-type opioid receptor (Homo sapiens) (UniProt P41143); experiment: Agonist activity at human delta-type opioid receptor expressed in CHO-K1 cells assessed as forskolin-induced cAMP accumulation up to 10 uM after 30 mins in presence of forskolin by luminescence-based HitHunter cAMP assay; format: functional, cell-based
Outline: (§3)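 CHO-K1 cells expressing the receptor were kept at 37 °C in 5% CO2. cAMP data were normalized to vehicle and forskolin-only controls. Each compound was run in triplicate in parallel assays in ≥2 independent experiments. EC50 and Emax came from sigmoidal nonlinear regression and were averaged across experiments as mean ± SEM.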

Mus musculus [8] = experiment: Analgesic activity in B6-SJL mouse assessed as increase in tail withdrawal latency at 0.3 to 10 mg/kg, sc measured 30 mins post each dose by warm water tail withdrawal assay; format: functional; settings: 0.5 h; outline: as §1
Liver = experiment: Metabolic stability in IGS Sprague-Dawley rat liver microsomes at 10 uM measured at 2.5 hrs in absence of NADPH by LC-MS analysis; format: ADME, microsome
Outline: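 Incubation used rat liver microsomes (0.25 mg/mL) in 50 mM potassium phosphate, 2 mM MgCl2, pH 7.4, at 37 °C, with 10 μM compound final and buffer in place of NADPH. Samples were quenched in MeCN/1% formic acid with tolbutamide, then quantified by LCMS.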

Mus musculus [9] = experiment: Analgesic activity in formalin-induced B6-SJL mouse pain model assessed as inhibition of nociceptive response at 2 mg/kg, ip preincubated for 10 mins followed by formalin injection measured at 5 to 10 mins; format: functional, organism-based; outline: as §2
Mus musculus [10] = experiment: Analgesic activity in B6-SJL mouse assessed as increase in tail withdrawal latency at 2 mg/kg, ip measured up to 5 to 30 mins by warm water tail withdrawal assay; format: functional, organism-based
Outline: (§4)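 Adult male mice (25−35 g) were habituated to restrainers over four days. Drug or vehicle (DMSO:Tween-80:saline 2:1:7) was given ip. One-third of the tail was immersed in 50 °C water, with a 10 s cutoff. Baseline was the mean of three latencies. Readings were taken at 5–120 min. %MPE was calculated against pretreatment latency; n = 8−9 per group.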

[11] = molecular target: Mu-type opioid receptor (Homo sapiens) (UniProt P35372); experiment: Agonist activity at human mu-type opioid receptor expressed in CHO-K1 cells assessed as forskolin-induced cAMP accumulation up to 10 uM after 30 mins in presence of forskolin by luminescence-based HitHunter cAMP assay; format: functional, cell-based; outline: as §3
[12] = molecular target: T1, Kappa-type opioid receptor (Homo sapiens, UniProt P41145); experiment: Agonist activity at human kappa-type opioid receptor expressed in CHO-K1 cells assessed as forskolin-induced cAMP accumulation up to 10 uM after 30 mins in presence of forskolin by luminescence-based HitHunter cAMP assay; format: functional, cell-based; outline: as §3
[13] = molecular target: T1, Kappa-type opioid receptor; experiment: Agonist activity at human kappa-type opioid receptor expressed in CHO-K1 cells assessed as forskolin-induced cAMP accumulation after 30 mins in presence of forskolin by luminescence-based HitHunter cAMP assay; format: functional, cell-based; outline: as §3
Mus musculus [14] = experiment: Analgesic activity in formalin-induced B6-SJL mouse pain model assessed as inhibition of nociceptive response AUC at 2 mg/kg, ip preincubated for 10 mins followed by formalin injection measured up to 15 mins in presence of kappa-type opioid receptor antagonist nor-BNI; format: functional, organism-based
Outline: (§5)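 nor-BNI (10 mg/kg, sc) was given 24 h before ip agonist (DMSO:Tween-80:saline 2:1:7). After 10 min, 20 μL of 2% formalin was injected intradermally into the right hind paw.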

Mus musculus [15] = experiment: Analgesic activity in formalin-induced B6-SJL mouse pain model assessed as inhibition of inflammatory response AUC at 2 mg/kg, ip preincubated for 10 mins followed by formalin injection measured at 15 to 60 mins in presence of kappa-type opioid receptor antagonist nor-BNI; format: functional, organism-based; outline: as §5
Mus musculus [16] = experiment: Analgesic activity in formalin-induced B6-SJL mouse pain model assessed as inhibition of nociceptive response at 2 mg/kg, ip preincubated for 10 mins followed by formalin injection measured at 10 mins; format: functional, organism-based; outline: as §2
Mus musculus [17] = experiment: Analgesic activity in formalin-induced B6-SJL mouse pain model assessed as inhibition of inflammatory response at 2 mg/kg, ip preincubated for 10 mins followed by formalin injection measured at 20 to 45 mins; format: functional, organism-based; outline: as §2
Mus musculus [18] = experiment: Analgesic activity in formalin-induced B6-SJL mouse pain model assessed as inhibition of nociceptive response at 2 mg/kg, ip preincubated for 10 mins followed by formalin injection measured at 10 mins in presence of kappa-type opioid receptor antagonist nor-BNI; format: functional, organism-based; outline: as §5
Mus musculus [19] = experiment: Analgesic activity in formalin-induced B6-SJL mouse pain model assessed as inhibition of inflammatory response at 2 mg/kg, ip preincubated for 10 mins followed by formalin injection measured at 20 to 45 mins in presence of kappa-type opioid receptor antagonist nor-BNI; format: functional, organism-based; outline: as §5
Mus musculus [20] = experiment: Analgesic activity in B6-SJL mouse assessed as increase in tail withdrawal latency at 2 mg/kg, ip measured up to 10 to 30 mins by warm water tail withdrawal assay; format: functional, organism-based; outline: as §4

T1 sequence (P41145 whole entry): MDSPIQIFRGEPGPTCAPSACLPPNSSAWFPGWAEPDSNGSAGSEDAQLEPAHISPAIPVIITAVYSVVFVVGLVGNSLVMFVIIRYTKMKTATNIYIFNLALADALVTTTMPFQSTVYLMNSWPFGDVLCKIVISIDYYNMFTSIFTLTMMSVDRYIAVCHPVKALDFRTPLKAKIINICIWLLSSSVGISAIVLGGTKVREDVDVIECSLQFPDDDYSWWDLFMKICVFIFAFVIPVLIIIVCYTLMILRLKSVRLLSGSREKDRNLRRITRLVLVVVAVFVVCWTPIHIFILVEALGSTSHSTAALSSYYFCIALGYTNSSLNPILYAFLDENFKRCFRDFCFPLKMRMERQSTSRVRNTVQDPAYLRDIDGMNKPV
Delta-type opioid receptor (Homo sapiens), sequence (P41143 whole entry): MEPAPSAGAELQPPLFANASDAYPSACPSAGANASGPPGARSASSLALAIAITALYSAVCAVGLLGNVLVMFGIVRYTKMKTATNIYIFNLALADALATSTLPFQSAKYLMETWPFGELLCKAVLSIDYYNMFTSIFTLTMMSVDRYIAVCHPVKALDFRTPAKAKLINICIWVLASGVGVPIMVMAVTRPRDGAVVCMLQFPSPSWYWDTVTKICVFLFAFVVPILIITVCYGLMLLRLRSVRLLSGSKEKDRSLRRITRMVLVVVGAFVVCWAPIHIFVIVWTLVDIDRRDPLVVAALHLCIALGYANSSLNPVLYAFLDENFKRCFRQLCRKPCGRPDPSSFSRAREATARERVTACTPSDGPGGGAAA
Mu-type opioid receptor (Homo sapiens), sequence (P35372 whole entry): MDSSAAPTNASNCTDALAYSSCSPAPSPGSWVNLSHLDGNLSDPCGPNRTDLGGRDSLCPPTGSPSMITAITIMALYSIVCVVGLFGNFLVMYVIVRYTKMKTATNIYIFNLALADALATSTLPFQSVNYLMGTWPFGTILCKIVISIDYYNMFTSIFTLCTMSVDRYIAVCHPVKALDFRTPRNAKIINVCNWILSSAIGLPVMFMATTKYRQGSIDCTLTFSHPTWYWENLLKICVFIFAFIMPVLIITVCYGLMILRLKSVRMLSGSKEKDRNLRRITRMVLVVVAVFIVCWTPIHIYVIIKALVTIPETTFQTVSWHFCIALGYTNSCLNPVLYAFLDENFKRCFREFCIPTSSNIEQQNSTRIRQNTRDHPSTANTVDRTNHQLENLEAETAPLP

| Compound | Emax [7] | Emax [11] | Emax [12] | pEC50 [13] | also measured |
| --- | --- | --- | --- | --- | --- |
| COC(=O)[C@@H]1C[C@H](OC(C)=O)C(=O)[C@H]2[C@@]1(C)CC[C@H]1C(=O)O[C@H](c3ccoc3)C[C@]21C [SALVINORIN A] | 0% | 0% | – | – | ED50 (Mus musculus [1]): 1.28 mg/kg; inhibition (Mus musculus [2]): Active; inhibition (Mus musculus [3]): Active; inhibition (Mus musculus [4]): Active; Stability [5]: Stable; inhibition (Mus musculus [6]): Active; Emax (Mus musculus [8]): 100%; Stability (Liver): Stable; inhibition (Mus musculus [9]): Active; Activity (Mus musculus [10]): Active |
| COC(=O)[C@@H]1CC(=O)C(O)=C2[C@@]1(C)CC[C@H]1C(=O)O[C@H](c3ccoc3)C[C@]21C | – | – | 0% | < 5.00 | – |
| COC(=O)[C@H]1[C@](C)([C@@H](CC(=O)O)C(=O)OC)CC[C@H]2C(=O)O[C@H](c3ccoc3)C[C@]12C | – | – | 0% | < 5.00 | – |
| COC(=O)[C@H]1[C@](C)([C@@H](CC=O)C(=O)OC)CC[C@H]2C(=O)O[C@H](c3ccoc3)C[C@]12C | 0% | 0% | 100% | 7.52 | – |
| COC(=O)[C@@H]1C[C@H](O)C(=O)[C@H]2[C@@]1(C)CC[C@H]1C(=O)O[C@H](c3ccoc3)C[C@]21C | 0% | 0% | 100% | – | – |
| COC(=O)[C@H]1[C@](C)([C@@H](CC(OC)OC)C(=O)OC)CC[C@H]2C(=O)O[C@H](c3ccoc3)C[C@]12C | 0% | 0% | 100% | 7.93 | – |
| COC(=O)[C@@H]1C[C@]2(CCC(=O)O2)C(=O)[C@H]2[C@@]1(C)CC[C@H]1C(=O)O[C@H](c3ccoc3)C[C@]21C | 0% | 0% | 100% | 9.22 | ED50 (Mus musculus [1]): 0.759 mg/kg; inhibition (Mus musculus [3]): Active; inhibition (Mus musculus [14]): inactive; inhibition (Mus musculus [15]): inactive; inhibition (Mus musculus [4]): Active; Stability [5]: Stable; inhibition (Mus musculus [6]): Active; inhibition (Mus musculus [16]): Active; inhibition (Mus musculus [17]): Active; Emax (Mus musculus [8]): 62.4%; Stability (Liver): Stable; inhibition (Mus musculus [18]): inactive; inhibition (Mus musculus [19]): inactive; Activity (Mus musculus [20]): Active |
| COC(=O)[C@H]1[C@](C)([C@@H](CCOC(C)=O)C(=O)OC)CC[C@H]2C(=O)O[C@H](c3ccoc3)C[C@]12C | 0% | 0% | 100% | 7.89 | – |
| COC(=O)[C@H]1[C@](C)([C@@H](CCO)C(=O)OC)CC[C@H]2C(=O)O[C@H](c3ccoc3)C[C@]12C | – | – | 0% | < 5.00 | – |
| COC(=O)[C@@H]1CCC(=O)[C@H]2[C@@]1(C)CC[C@H]1C(=O)O[C@H](c3ccoc3)C[C@]21C | – | – | 0% | < 5.00 | – |
